B1: tRNA (parent)
chain: GUUCCGUUGGCGUAAUGGUAACGCGUCUCCCUCCUAAGGAGAAGACUGCGGGUUCGAGUCCCGUACGGAACG

Experimental findings from the RNAGym collection of RNA variant scans (doi:10.1126/science.aae0568) are described below.

Fewer inactive variants are shown than the library holds. A value given as a limit tells only on which side of the number the result lay.

This data set covers variants of B1. Briefly: yeast fitness relative to wild type (ratio to wild type); higher = fitter; tRNA-Arg(CCU), competitive growth, 37 C, YPD. In a few lines:
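Start and end populations of a pooled competition were compared by 100-nucleotide paired-end sequencing of gene amplicons. The Saccharomyces cerevisiae strains carried tRNA-Arg(CCU) gene variants at the native genomic locus, synthesised with a 3% per-site mutation rate at 69 sites, and competed in YPD at 37°C for 24 hours in six parallel replicates. Darwinian fitness relative to wild type was based on the change in genotype frequencies. Genotypes required ≥ 100 starting reads, and estimates < 0.5 were set to 0.5.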
Regarding GAUCCGUUGGCGUAUUGGUAACGCGUCUCCCUCCUAACAAGACGACUGCGGGUUCGAGUGCCGUCCGGAACG [U2A A15U G38C G39A A43C C60G A65C], the yeast fitness is no more than 0.5.

For the variant GAUCCGUUGGCGUAAUGGUAGCGCGUCUCCCUCCUAAGGAGAACACUGCGGGUUCGAGGCCCGUACGGAACG [U2A A21G G44C U59G], the yeast fitness is no more than 0.5.

Regarding GAUCCGUUGGCGUAAUGGUAGCGCGUCUCCCUCCUAAGGAGAAGAGUGCGGGUCCGAGUCCCGUACGGAACG [U2A A21G C46G U54C], the yeast fitness was no more than 0.5.

As to GAUCCGUUGGCGUAAUGGUCACGCGUCUCCCUCCUAAGGAGAAGACUGCGGGUUCGAGUCCUGUAGGGAACG [U2A A20C C62U C66G], the yeast fitness was no more than 0.5.

On to GAUCCGUUGGCGUAGUGGUAACGCGUCUCCCUCCUAAGGAGAAGACUGCGGGUUCGAGUCCCGUACGGAACG [U2A A15G], for which the yeast fitness is 0.981.

As for GAUCCGUUGGCGUAUUGGUAACGCGUCUCCCUCCUAAGGAGAAGACUGGGGGUUCGAGUCCCGUACGGAACG [U2A A15U C49G], the yeast fitness was no more than 0.5.

For GAUCCGUUGGCGUAAUGGUCACGCGUCUCCCUCCUAAGGAGAAGACUGCGGAUUCGAGUCCCGUACGGAACG [U2A A20C G52A], the yeast fitness worked out at 0.542.

As for GAUCCGUUGGCGUCAUGGUAACGCGUCUCCCUCCUGAGGAGAAGACUGCGGGUUCGAGUCCCGUAUGGAACG [U2A A14C A36G C66U], the yeast fitness is 0.639.

In the case of GAUCCGUUGGCGUCAUGGUAACGCGUCUCUCUCGUAAGGAGAAGACUGCGGGUUCGACUCCCGUACGGAACG [U2A A14C C30U C34G G58C], the yeast fitness was no more than 0.5.

Turning to GAUCCGUUGGCGUAAUGGUCACGCGUCUCCCUCCUAAGGAGAAGACUGCGGGUUCGAGUCCCGUACGAAACG [U2A A20C G68A], the yeast fitness amounted to 0.719.

In the case of GAUCCGUUGGCGUAUAGGUAACGCGUCUCCCUCCUAAGGAGAAGACUGCGGGUUCGAGUUCGGUCCGGUACG [U2A A15U U16A C60U C62G A65C A69U], the yeast fitness was no more than 0.5.

On to GAUCCGUUGGCGUAAUGGUCACGCGUCUCCCUACUAAGGAGAAGACUGCGGGUUUGAGUCCCGUACGGAACG [U2A A20C C33A C55U], for which the yeast fitness was no more than 0.5.

On to GAUCCGUUGGCGUUAUGGUCACGCGUCUCCCUCCAAACGAGAAGACUGCGGGUUCGAGUCCCGUACGGUACG [U2A A14U A20C U35A G38C A69U], for which the yeast fitness was no more than 0.5.

Take GAUCCGUUGGCGUUAUGGUAACGCGUCUCCCUCCUAAGGACAAGACUGCGGGUUCGAGUCCCGUACGGAACG [U2A A14U G41C]: the yeast fitness is no more than 0.5.

GAUCCGUUGGCGUGAUGGUAACGCGUCUCCCUCCUAAGGAGAAGACUGCGGGUUCGAGUCCCGUACGGAACG [U2A A14G]: the yeast fitness worked out at 0.891.

As for GAUCCGUUGGCGUAGCGGUCUCGCGCCUCCCUCCUAAGGAGAAGACUGCGGGUUCGAGUCCCGUACGGAACG [U2A A15G U16C A20C A21U U26C], the yeast fitness is 0.583.

In the case of GAUCCGUUGGCGUCAUGGUGACGCGUCUCCCUCCUGAGGAGAAGACUGCGGGUCUGAGUCCCGUACGCAACG [U2A A14C A20G A36G U54C C55U G68C], the yeast fitness turned out to be 0.544.

Take GAUCCGUUGGCGUAAUGGUACCGGGUCUCCCACCUAAGGAGCAGACUGCGGGUUCGAGUCCCGUUCGGAACG [U2A A21C C24G U32A A42C A65U]: the yeast fitness was no more than 0.5.

In the case of GAUCCGUUGGCGUAAUGGUUACGCGUCUCCCUCCUAAGGAGAAGACUGCGGGUUCGAGUCCCGUACGGAACG [U2A A20U], the yeast fitness stood at 0.732.

Regarding GAUCCGUUGGCGUAGUGGUAACGUGUCUCCCUCCUAAGGAGAAGACUGCGGGUCCGAGUCCCGUACGGAACG [U2A A15G C24U U54C], the yeast fitness was determined as 0.726.

As for GAUCCGUUGGCGUAAUGGUAGCGCGUCUCCCUCCUGAGGAGAACACUGCGGGUUCGAGGCCCGUACGGAACG [U2A A21G A36G G44C U59G], the yeast fitness is no more than 0.5.

With GAUCCGUUGGCGUAAUGGUCACGCGUCUCCCUCCUAGGGAGAAGACUGCGGAAUCGAGUCCCGUACGGAACG [U2A A20C A37G G52A U53A], the yeast fitness is no more than 0.5.

Turning to GAUCCGUUGGCGUAAUGGUGACGCGUCUCCCUCCUAAGGAGAAAACUGCGGGUUCGAGUCCCGUACGGAACG [U2A A20G G44A], the yeast fitness was 0.531.

GAUCCGUUGGCGUAAUGGUGACGCGUCUCCCUCCUAAGGAGAAGACUGCGGGUUCGACUCCCGUACGGAACG [U2A A20G G58C]: the yeast fitness is 0.973.

For GAUCCGUUGGCGUAAUGGUAGCGAGUCUCCCUCCUAAGGAGAAGACUGCGGGUUCGAGUCCCGUACGGAACG [U2A A21G C24A], the yeast fitness was no more than 0.5.

Regarding GAUCCGUUGGCGUAAUGGUAGCGCGUUUCCCUCCUAAGGAGAAGACUGCGGGUUCGAGUCCCGUACGGAACG [U2A A21G C27U], the yeast fitness is 0.693.

Turning to GAUCCGUUGGCGUAAUGGUUACGCGUCUCCCUCCUAAGGCGAAGACUGCGGGUUCGAGUCCCGUACGGAACG [U2A A20U A40C], the yeast fitness is 0.552.

GAUCCGUUGGCGUAAUGGUAUCGCGUUCCCCUCCUAAGGAGAAGACUGCGGGUUCGAGUCCGGUACGGAACG [U2A A21U C27U U28C C62G]: the yeast fitness is no more than 0.5.

With GAUCCGUUGGCGUAAUGGUAUCGCGUCUUCCUCCUAAGGUGAAGACUGCGGGAUCGAGUACCGUGCGGAACG [U2A A21U C29U A40U U53A C60A A65G], the yeast fitness is no more than 0.5.

With GAUCCGUUGGCGUCAUGGUAACGCGUCUCUCUCGUAAGGAGAAGACUGCGGGUUCGAGUCCCAUACGGAACG [U2A A14C C30U C34G G63A], the yeast fitness turned out to be 0.574.

GAUCCGUUGGCGUAAUGGUGACGCGUCUUCCUACUAAGGAGAAGACUGCGGGUUAGAGUGCCGUACGGAACG [U2A A20G C29U C33A C55A C60G]: the yeast fitness is no more than 0.5.

As for GAUCCGUUGGCGUAAUGGUAGCGCGUCUUCCUCCUAAGGUGAAGACUGCGGGUUCGAGUCCCGUACGGAACG [U2A A21G C29U A40U], the yeast fitness was found to be 0.57.

On to GAUCCGUUGGCGUAAUGGUUACGCGUCUCCCUCCCAAGGAGAAGACUGCGGGUUCGAGUCCCGUACGGAACG [U2A A20U U35C], for which the yeast fitness is no more than 0.5.

As to GAUCCGUUGGCGUAAUGGUUACGCGUCUCCCUCAUAAGGAGAAGACUGCGGGUUCGAGUCUCGUACGGAACG [U2A A20U C34A C61U], the yeast fitness is no more than 0.5.

In the case of GAUCCGUUGGCGUACUGGUAACGCGUCUCCCUCCUAAGGAGAAGACUGCGGGUUCGACUCCCGUACGGUACG [U2A A15C G58C A69U], the yeast fitness is no more than 0.5.

With GAUCCGUUGGCGUAAUGGUAACGCGUCUCCCUCCUAAGGAGAAGACUGCGGGUUCGAGUCCCGUACGGAACG [U2A], the yeast fitness was 0.988.

In the case of GAUCCGUUGGCGUAAUGGUAGCGCGUCUCCCUCCUAAGCAGAAGACUGCGGGUUCGAGUCCCGUACGGCACG [U2A A21G G39C A69C], the yeast fitness was no more than 0.5.

Take GAUCCGUUGGCGUAAUGGUCACGCGUCUCCCUCCUAAGGAGAAGACUGCGGGUUCGAGUCCCGUAUGGAACG [U2A A20C C66U]: the yeast fitness is 0.753.
